Source: ChEMBL document CHEMBL3272334, “Folate antagonists. 10. Synthesis and antimalarial effects of 6-[[(aryl and aralkyl)amino]methyl]-2,4-pteridinediamines and -pteridinediamine 8-oxides” (1978)
Calls of active or inactive are those of the source. The rule behind the calls is not given here.

These compounds were tested on Plasmodium gallinaceum (assay: Antimalarial activity against sporozoite stage of Plasmodium gallinaceum infected in white leghorn cockerel assessed as survival over 30 days at 320 mg/kg, sc administered through peanut oil on day of infection). Settings: not given.
Type: functional, organism-based
Parameters: dose 320 mg/kg

SMILES	Activity
CCN(Cc1cnc2nc(N)nc(N)c2n1)c1ccc(OC)cc1	Active

These compounds were tested on Plasmodium gallinaceum (assay: Antimalarial activity against sporozoite stage of Plasmodium gallinaceum infected in white leghorn cockerel assessed as increase in mean survival time at 120 mg/kg, sc administered through peanut oil on day of infection). Settings: route subcutaneous.
Type: functional

SMILES	Survival [days]
CN(C)C=O.Nc1nc(N)c2nc(CN3CCCCC3c3ccccc3)cnc2n1 (stereo not drawn)	0.2

The compounds below were run on Plasmodium gallinaceum (assay: Antimalarial activity against sporozoite stage of Plasmodium gallinaceum infected in white leghorn cockerel assessed as increase in mean survival time at 3.75 mg/kg, sc administered through peanut oil on day of infection). Settings: route subcutaneous.
Type: functional

SMILES	Survival [days]
Nc1nc(N)c2nc(CN3CCCc4ccccc43)cnc2n1	1.3

These compounds were tested on Plasmodium gallinaceum (assay: Antimalarial activity against sporozoite stage of Plasmodium gallinaceum infected in white leghorn cockerel assessed as survival over 30 days at 3.75 mg/kg, sc administered through peanut oil on day of infection). Settings: not given.
Type: functional, organism-based
Parameters: dose 3.75 mg/kg

SMILES	Activity
CCCN(Cc1cnc2nc(N)nc(N)c2n1)c1ccc(Cl)c(Cl)c1	Active
CC(C)N(Cc1cnc2nc(N)nc(N)c2n1)c1ccc(Cl)cc1.CN(C)C=O	Active

Each compound was assayed on Plasmodium berghei (assay: Antimalarial activity against trophozoite stage of Plasmodium berghei infected in mouse assessed as increase in mean survival time at 160 mg/kg, sc administered 72 hrs post infection). Settings: route subcutaneous.
Type: functional

SMILES	Survival [days]
COc1cc(N(C)Cc2cnc3nc(N)nc(N)c3n2)cc(OC)c1OC	8.5

The compounds below were run on Staphylococcus aureus (assay: Antibacterial activity against Staphylococcus aureus UC-76 assessed as growth inhibition by gradient plate test). Settings: not given.
Type: functional
How it was run: (§1)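 Modified gradient-plate method, in vitro. Panel: Streptococcus faecalis MGH-2, normal S. aureus UC-76, drug-resistant S. aureus S18713, E. coli Vogel, Shigella sonnei C-10.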

SMILES	MIC [µg/mL]
CCCN(Cc1cnc2nc(N)nc(N)c2n1)c1ccc(Cl)c(Cl)c1	< 0.25
CCN(Cc1cnc2nc(N)nc(N)c2n1)c1ccc(OC)cc1	< 0.25
CC(C)N(Cc1cnc2nc(N)nc(N)c2n1)c1ccc(Cl)cc1.CN(C)C=O	< 0.25
COc1cc(N(C)Cc2cnc3nc(N)nc(N)c3n2)cc(OC)c1OC	< 0.25

These compounds were tested on Plasmodium gallinaceum (assay: Antimalarial activity against sporozoite stage of Plasmodium gallinaceum infected in white leghorn cockerel assessed as survival over 30 days at 480 mg/kg, sc administered through peanut oil on day of infection). Settings: not given.
Type: functional, organism-based
Parameters: dose 480 mg/kg

SMILES	Activity
CCCN(Cc1cnc2nc(N)nc(N)c2n1)c1ccc(Cl)c(Cl)c1	Active
Nc1nc(N)c2nc(CN3CCCc4ccccc43)cnc2n1	Active
CC(C)N(Cc1cnc2nc(N)nc(N)c2n1)c1ccc(Cl)cc1.CN(C)C=O	Active

The compounds below were run on Staphylococcus aureus (assay: Antibacterial activity against drug-resistant Staphylococcus aureus S18713 assessed as growth inhibition by gradient plate test). Settings: not given.
Type: functional
How it was run: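 In vitro test against a bacterial panel (S. faecalis MGH-2, S. aureus UC-76 and drug-resistant S18713, E. coli Vogel, Shigella sonnei C-10), run as a modified gradient plate procedure.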

SMILES	MIC [µg/mL]
CCCN(Cc1cnc2nc(N)nc(N)c2n1)c1ccc(Cl)c(Cl)c1	< 0.25
CCN(Cc1cnc2nc(N)nc(N)c2n1)c1ccc(OC)cc1	< 0.25
CC(C)N(Cc1cnc2nc(N)nc(N)c2n1)c1ccc(Cl)cc1.CN(C)C=O	1.5
COc1cc(N(C)Cc2cnc3nc(N)nc(N)c3n2)cc(OC)c1OC	< 0.25

What follows are compounds tested on Plasmodium gallinaceum (assay: Antimalarial activity against sporozoite stage of Plasmodium gallinaceum infected in white leghorn cockerel assessed as increase in mean survival time at 480 mg/kg, sc administered through peanut oil on day of infection). Settings: route subcutaneous.
Type: functional

SMILES	Survival [days]
CN(C)C=O.Nc1nc(N)c2nc(CN3CCCCC3c3ccccc3)cnc2n1 (stereo not drawn)	0.3

The compounds below were run on Plasmodium gallinaceum (assay: Antimalarial activity against sporozoite stage of Plasmodium gallinaceum infected in white leghorn cockerel assessed as survival over 30 days at 30 mg/kg, sc administered through peanut oil on day of infection). Settings: not given.
Type: functional, organism-based
Parameters: dose 30 mg/kg

SMILES	Activity
CCCN(Cc1cnc2nc(N)nc(N)c2n1)c1ccc(Cl)c(Cl)c1	Active
Nc1nc(N)c2nc(CN3CCCc4ccccc43)cnc2n1	Active
CC(C)N(Cc1cnc2nc(N)nc(N)c2n1)c1ccc(Cl)cc1.CN(C)C=O	Active

These compounds were tested on Escherichia coli (assay: Antibacterial activity against Escherichia coli Vogel assessed as growth inhibition by gradient plate test). Settings: not given.
Type: functional
How it was run: as §1

SMILES	MIC [µg/mL]
CCCN(Cc1cnc2nc(N)nc(N)c2n1)c1ccc(Cl)c(Cl)c1	> 25
CCN(Cc1cnc2nc(N)nc(N)c2n1)c1ccc(OC)cc1	> 25
CC(C)N(Cc1cnc2nc(N)nc(N)c2n1)c1ccc(Cl)cc1.CN(C)C=O	> 25
COc1cc(N(C)Cc2cnc3nc(N)nc(N)c3n2)cc(OC)c1OC	> 25

Each compound was assayed on Plasmodium gallinaceum (assay: Antimalarial activity against sporozoite stage of Plasmodium gallinaceum infected in white leghorn cockerel assessed as survival over 30 days at 120 mg/kg, sc administered through peanut oil on day of infection). Settings: not given.
Type: functional, organism-based
Parameters: dose 120 mg/kg

SMILES	Activity
CCCN(Cc1cnc2nc(N)nc(N)c2n1)c1ccc(Cl)c(Cl)c1	Active
Nc1nc(N)c2nc(CN3CCCc4ccccc43)cnc2n1	Active
CC(C)N(Cc1cnc2nc(N)nc(N)c2n1)c1ccc(Cl)cc1.CN(C)C=O	Active

These compounds were tested on Shigella sonnei (assay: Antibacterial activity against Shigella sonnei C-10 assessed as growth inhibition by gradient plate test). Settings: not given.
Type: functional
How it was run: as §1

SMILES	MIC [µg/mL]
CCCN(Cc1cnc2nc(N)nc(N)c2n1)c1ccc(Cl)c(Cl)c1	> 25
CCN(Cc1cnc2nc(N)nc(N)c2n1)c1ccc(OC)cc1	> 25
CC(C)N(Cc1cnc2nc(N)nc(N)c2n1)c1ccc(Cl)cc1.CN(C)C=O	> 25
COc1cc(N(C)Cc2cnc3nc(N)nc(N)c3n2)cc(OC)c1OC	> 25

Each compound was assayed on Plasmodium gallinaceum (assay: Antimalarial activity against sporozoite stage of Plasmodium gallinaceum infected in white leghorn cockerel assessed as increase in mean survival time at 30 mg/kg, sc administered through peanut oil on day of infection). Settings: route subcutaneous.
Type: functional

SMILES	Survival [days]
CN(C)C=O.Nc1nc(N)c2nc(CN3CCCCC3c3ccccc3)cnc2n1 (stereo not drawn)	0.1

Each compound was assayed on Plasmodium gallinaceum (assay: Antimalarial activity against sporozoite stage of Plasmodium gallinaceum infected in white leghorn cockerel assessed as survival over 30 days at 60 mg/kg, sc administered through peanut oil on day of infection). Settings: not given.
Type: functional, organism-based
Parameters: dose 60 mg/kg

SMILES	Activity
CCCN(Cc1cnc2nc(N)nc(N)c2n1)c1ccc(Cl)c(Cl)c1	Active
Nc1nc(N)c2nc(CN3CCCc4ccccc43)cnc2n1	Active
CC(C)N(Cc1cnc2nc(N)nc(N)c2n1)c1ccc(Cl)cc1.CN(C)C=O	Active

What follows are compounds tested on Enterococcus faecalis (assay: Antibacterial activity against Streptococcus faecalis MGH2 assessed as growth inhibition by gradient plate test). Settings: not given.
Type: functional
How it was run: as §1

SMILES	MIC [µg/mL]
CCCN(Cc1cnc2nc(N)nc(N)c2n1)c1ccc(Cl)c(Cl)c1	< 0.25
CCN(Cc1cnc2nc(N)nc(N)c2n1)c1ccc(OC)cc1	< 0.25
CC(C)N(Cc1cnc2nc(N)nc(N)c2n1)c1ccc(Cl)cc1.CN(C)C=O	< 0.25
COc1cc(N(C)Cc2cnc3nc(N)nc(N)c3n2)cc(OC)c1OC	< 0.25

The compounds below were run on Plasmodium berghei (assay: Antimalarial activity against drug-sensitive trophozoite stage of Plasmodium berghei infected in mouse assessed as increase in mean survival time up to 640 mg/kg, sc administered 72 hrs post infection). Settings: not given.
Type: functional, organism-based
Parameters: dose 640 mg/kg

SMILES	Activity
CCCN(Cc1cnc2nc(N)nc(N)c2n1)c1ccc(Cl)c(Cl)c1	inactive
CCN(Cc1cnc2nc(N)nc(N)c2n1)c1ccc(OC)cc1	inactive
CC(C)N(Cc1cnc2nc(N)nc(N)c2n1)c1ccc(Cl)cc1.CN(C)C=O	inactive

The compounds below were run on Plasmodium berghei (assay: Antimalarial activity against drug-sensitive trophozoite stage of Plasmodium berghei infected in mouse assessed as survival over 60 days at 320 mg/kg, sc administered 72 hrs post infection). Settings: not given.
Type: functional, organism-based
Parameters: dose 320 mg/kg

SMILES	Activity
COc1cc(N(C)Cc2cnc3nc(N)nc(N)c3n2)cc(OC)c1OC	Active

What follows are compounds tested on Plasmodium gallinaceum (assay: Antimalarial activity against sporozoite stage of Plasmodium gallinaceum infected in white leghorn cockerel assessed as survival over 30 days at 80 mg/kg, sc administered through peanut oil on day of infection). Settings: not given.
Type: functional, organism-based
Parameters: dose 80 mg/kg

SMILES	Activity
CCN(Cc1cnc2nc(N)nc(N)c2n1)c1ccc(OC)cc1	Active

The compounds below were run on Plasmodium gallinaceum (assay: Antimalarial activity against sporozoite stage of Plasmodium gallinaceum infected in white leghorn cockerel assessed as survival over 30 days at 15 mg/kg, sc administered through peanut oil on day of infection). Settings: not given.
Type: functional, organism-based
Parameters: dose 15 mg/kg

SMILES	Activity
CC(C)N(Cc1cnc2nc(N)nc(N)c2n1)c1ccc(Cl)cc1.CN(C)C=O	Active

These compounds were tested on Plasmodium gallinaceum (assay: Antimalarial activity against sporozoite stage of Plasmodium gallinaceum infected in white leghorn cockerel assessed as survival over 30 days at 20 mg/kg, sc administered through peanut oil on day of infection). Settings: not given.
Type: functional, organism-based
Parameters: dose 20 mg/kg

SMILES	Activity
CCN(Cc1cnc2nc(N)nc(N)c2n1)c1ccc(OC)cc1	Active

The compounds below were run on Plasmodium gallinaceum (assay: Antimalarial activity against sporozoite stage of Plasmodium gallinaceum infected in white leghorn cockerel assessed as increase in mean survival time at 7.5 mg/kg, sc administered through peanut oil on day of infection). Settings: route subcutaneous.
Type: functional

SMILES	Survival [days]
Nc1nc(N)c2nc(CN3CCCc4ccccc43)cnc2n1	2.3
